How the values were obtained:
[1] = tested on: Mus musculus; assay: Antidepressant activity in albino mouse assessed as decrease in immobility time at 10 mg/kg, ip after 60 mins by forced-swimming test relative to untreated control; assay type: functional; set-up: scale not given: the % may be the effect or the level left; details: route intraperitoneal
Outline: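 Albino mice given 10 mg/kg ip; forced swim in a vertical Plexiglas cylinder of water at 25 °C for 15 min, immobility plateauing after 5–6 min; % immobility calculated; mice dried in a heated enclosure (32 °C) afterwards.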

[2] = tested on: Mus musculus; assay: Neurotoxicity in albino mouse assessed as animal in lateral position at 10 mg/kg, ip administered 1 hr prior to ethanol challenge measured after 30 mins; assay type: functional; details: route intraperitoneal

Row | SMILES | Activity [1] [%] | Activity [2] [%]
1 | CN(C)CCCN1c2ccccc2CCc2ccccc21 [IMIPRAMINE] | 82 | <50
2 | Clc1ccc(/C=C/C(=N\c2nnc(SCc3ccccc3)s2)c2ccc(Cl)cc2)cc1 | – | <50
3 | COc1ccc(/C=C/C(=N\c2nnc(SCc3ccc(Cl)cc3)s2)c2ccc(Cl)cc2)cc1 | 84.23 | <50
4 | COc1ccc(/C=C/C(=N\c2nnc(SCc3ccccc3)s2)c2ccc(Cl)cc2)cc1 | 77.99 | <50
5 | Clc1ccc(/C=C/C(=N\c2nnc(SCc3ccc(Cl)cc3)s2)c2ccc(Cl)cc2)cc1 | 87.57 | <50

From ChEMBL document CHEMBL1139403, “Syntheses and anti-depressant activity of 5-amino-1, 3, 4-thiadiazole-2-thiol imines and thiobenzyl derivatives” (2008)
